Source: PubChem BioAssay (several laboratories)
NTR1 agonist = agonists of human NTR1, primary screen, imaging, U2OS cells, beta-arrestin-GFP, high content; NTR1-U2OS beta-arrestin-GFP spot imaging, agonist mode; activation, % at 20 µM; Neurotensin receptor type 1 (Homo sapiens), P30989; 0.17% of 330,000 active;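 active = activation at or above 40% of the spot to cytoplasm intensity ratio, with at least 20 cells analyzed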
GRK2 aptamer HTS = compounds blocking aptamer binding on GRK2 – biochemical, human GRK2, bead flow cytometry, HTS, primary screen; Beta-adrenergic receptor kinase 1 (Homo sapiens), P25098; FAM-aptamer displacement from GRK2; inhibition of aptamer binding, % at 10 µM; 0.59% of 330,000 active;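 active = inhibition of aptamer binding above 40%, roughly 3 SD of noise, on plates passing a quality check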;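 note: median bead fluorescence of bound FAM aptamer so fluorescent compounds give negative values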
Hep lipid drop = inhibitors of hepatocyte lipid droplet formation, primary screen, imaging, high-throughput imaging, BODIPY stain | AML12 mouse hepatocytes, oleate lipid droplets | inhibition, % at 6.5 µM | 0.4% of 240,000 active | AID 1656, 2009;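 active = lipid droplet intensity inhibited by at least 50%, with more than 500 cells counted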
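System: AML12 hepatocytes (mouse). Probe or stimulus: oleic acid at 100 µM to induce lipid droplet formation. Times: overnight treatment with compound plus oleate. Detection: Image-based BODIPY and DAPI two-channel analysis. Evaluation: percent inhibition of filter-corrected integrated lipid droplet intensity per well.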
TAG inh = inhibitors of triacylglycerol accumulation, primary screen, cell-based, uHTS, fluorescence, H9c2. inhibition, % at 12.5 µM. 0.66% of 230,000 active. H9c2 cells, Nile Red lipid (TAG) fluorescence; cells loaded with 200 µM oleic acid;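 active = pattern-corrected inhibition of lipid staining of at least 50% with the nuclear-stain viability signal not falling by more than 50%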
Arrestin-AP2 inh = inhibitors of beta-arrestin/AP2 binding, primary screen, biochemical, GPCR trafficking, flow cytometry | beta-arrestin 1 C-terminal peptide binding to AP2 beta2-adaptin appendage (human) | FITC-arrestin peptide / GST-AP2 beads; AP2 beta2 appendage carries R879A mutation | inhibition, % at 10 µM | 0.31% of 340,000 active | AID 504490, 2011;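 active = inhibition above a set limit, near 3 SD of compounds lacking own fluorescence, cut at about 54% in these data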
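System: GST-tagged AP2 beta2-adaptin appendage (R879A) on 4 µm glutathione beads / Reagent: FITC-arrestin peptide, 50 nM / Detection: HyperCyt-sampled flow cytometry, FL1 channel, ex 488/em 535 nm / Timing: 12 min plus 1 h, RT / Buffer or medium: PBS plus Tween 20 (0.05%) and BSA (0.1%)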
Beta2AR agonist = beta2AR agonists driving receptor internalization, primary screen, cell-based, FAP fluorogen, flow cytometry | Am2.2-beta2AR cells | response, % (test concentration not listed) | 0.43% of 340,000 active | AID 504454, 2011;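 active = response above a set limit, near 3 SD of response in nonfluorescent compounds, cut at about 42% in these data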
Target sequence (P07550 whole entry, looked up): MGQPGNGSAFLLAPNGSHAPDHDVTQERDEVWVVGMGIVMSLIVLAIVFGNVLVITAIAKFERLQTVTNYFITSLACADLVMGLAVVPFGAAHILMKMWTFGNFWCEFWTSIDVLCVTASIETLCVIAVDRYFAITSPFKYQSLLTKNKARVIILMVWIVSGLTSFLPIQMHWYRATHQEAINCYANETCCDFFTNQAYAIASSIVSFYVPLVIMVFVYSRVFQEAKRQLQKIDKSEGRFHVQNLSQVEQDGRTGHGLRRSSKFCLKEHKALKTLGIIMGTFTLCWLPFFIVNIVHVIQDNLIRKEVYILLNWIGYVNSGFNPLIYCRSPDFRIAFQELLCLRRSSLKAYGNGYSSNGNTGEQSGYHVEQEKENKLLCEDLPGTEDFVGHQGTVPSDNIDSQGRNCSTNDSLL
Numbers stand for hits; 0 = inactive; - = no result shown. This is a sample that favours compounds with a hit; in the whole collection about 2% have one here.

SMILES	NTR1 agonist	GRK2 aptamer HTS	Hep lipid drop	TAG inh	Arrestin-AP2 inh	Beta2AR agonist
c1ccc(-c2sc3ccccc3c2-c2ccc(OCCN3CCCC3)cc2)cc1	0	0	-	0	0	67.9
COc1ccc2oc(C(=O)OCC(=O)N(Cc3ccccc3)C(C)(C)C)c(C)c2c1	0	0	0	-	0	0
C/C(=N\NC(=O)C12CCC(C)(C(=O)O1)C2(C)C)c1ccccc1O (configuration not stated)	0	0	0	52	0	0
COc1ccc(N=Nc2ccc(O)c3ncccc23)cc1	0	0	0	77	0	0
OCCc1ccc(O)cc1	0	0	-	0	0	0
COCc1ccc(O)c2ncccc12	0	0	0	100	0	0
CCCCNc1c(-c2ccc(-c3ccc(OC)cc3)c(OC)c2)nc2ccccn12	0	0	-	0	0	46.4
COc1cccc(-c2sc3ccccc3c2-c2ccc(OCCN(C)C)cc2)c1	0	0	-	0	0	64.8
CCOc1cc(CNc2ccc(N3CCOCC3)cc2)cc(Br)c1OCC	0	0	0	-	0	0
O=C(Nc1ccc(Cl)cc1Cl)c1cccc(N2C(=O)C=CC2=O)c1	0	0	-	0	0	70.6
Cc1c(NC(=O)c2ccc(Cl)c([N+](=O)[O-])c2)cccc1-n1cnnn1	0	0	-	0	0	0
CCOC(=O)CSc1nc(C)c(C(C)=O)cc1C(N)=O	0	0	0	0	0	0
O=C(CCCN1C(=O)/C(=C\c2cccs2)SC1=S)Nc1ccc(O)cc1C(=O)O	0	0	0	-	0	0
CC1(C)C(C=C(Cl)Cl)C1C(=O)N1CCN(Cc2ccccc2)CC1 (configuration not stated)	0	0	0	0	0	0
CCCCNc1c(-c2ccc(SC(C)CC)c(OC)c2)nc2ccc(Cl)cn12 (configuration not stated)	0	0	-	0	0	52.0
CN(CC(=O)N1CCN(c2ccccn2)CC1)S(=O)(=O)c1ccc2ccccc2c1	0	0	0	-	0	0
Cc1cc(NS(=O)(=O)c2ccc(NC(=O)c3ccc(F)cc3)cc2)nc(C)n1	0	0	-	0	0	0
O=C(CN1CCCN(S(=O)(=O)c2ccc(Br)s2)CC1)Nc1ccc(Cl)cc1	0	0	0	-	0	0
O=C(Nc1ccc(O)c(-c2nc3ccccc3s2)c1)c1cc(=O)c2ccccc2o1	0	90.0	0	-	0	0
C=C1C(=O)C23C(O)C1CCC2C12CCCC(C)(COC(C)=O)C1C(O)C3(O)OC2 (configuration not stated)	-	-	-	93	0	58
CCOC(=O)c1cccc(Nc2nc(-c3cccnc3)nc3ccccc23)c1	0	0	-	53	0	0
COc1ccc2oc(C(=O)N3CCCc4ccccc43)c(C)c2c1	0	0	-	0	0	0
CN(C(=O)c1cccc(NC(=O)Cc2cccc(NC(=O)C3CCN(C(=O)C4CCCCC4)CC3)c2)c1)C1CC1	-	-	-	0	0	0
